KCNK3 inh = human KCNK3 channel inhibitors, primary screen, CHO cells, FluxOR thallium flux, B-score; 340,000 tested, 0.84% active; FluxOR fluorescence; stronger effect = lower value; AID 602410, 2012; Potassium channel subfamily K member 3 (Homo sapiens), O14649; B-score at 10 µM;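 active = B-score under library mean minus 4 SD, starting fluorescence ratio at most library mean plus 5 SD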;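 also: more negative B-score means stronger inhibition of thallium flux through KCNK3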
Kir21 inh = inhibitors of mouse Kir2.1 inward-rectifier potassium channel. HEK293-Kir2.1, FluxOR thallium flux fluorescence; stronger effect = lower value. B-score at 10 µM. AID 1672, 2009. 310,000 tested, 0.85% active;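 active = fluorescence ratio B-score at or below minus 3 SD of library scores, with starting-brightness B-score within 2 SD, cut at about -4.2 in these data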;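 also: channel flux triggered by added potassium and thallium sulfate stimulus; B-score of peak minus minimum fluorescence over baseline after thallium stimulus; more negative B-score means stronger Kir2.1 block with less thallium influx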
KCNQ1 act = potentiators or activators of KCNQ1 channel, primary screen, cell-based, thallium flux, high-throughput. Potassium voltage-gated channel subfamily KQT member 1 (Homo sapiens), P51787. CHO-K1 KCNQ1, thallium flux FluxOR fluorescence; stronger effect = higher value. B-score at 10 µM. 310,000 tested, 0.35% active. AID 2648, 2010;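 active = fluorescence ratio B-score, a plate-corrected score, at least three library SD, with initial intensity B-score within 5 SD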
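assay system = KCNQ1-transfected CHO-K1 cells | medium = assay buffer with matched DMSO | probe or stimulus = depolarizing K+/Tl+ stimulus, K2SO4 and Tl2SO4 each 12.5 mM in 5x stock | dosing = single dose | incubation = dye 90 min, compound 20 min, room temperature | detection = kinetic FluxOR fluorescence, 10 s baseline plus 110 s post-stimulus | evaluation = ratio B score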
hERG rescue = hERG rescue from dofetilide block, primary screen, cell-based, CHO-hERG, FluxOR thallium flux, dofetilide IC70 | dofetilide IC70 present | activation (rescue from dofetilide block), less the hit threshold, % at 10 µM | 310,000 tested, 0.51% active | Voltage-gated inwardly rectifying potassium channel KCNH2 (Homo sapiens), Q12809;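 active = activation above the mean of controls blocked by dofetilide plus 5 SD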;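 also: thallium influx through hERG after potassium depolarization seen as dye fluorescence rise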
Target sequence (Q12809 whole entry, looked up): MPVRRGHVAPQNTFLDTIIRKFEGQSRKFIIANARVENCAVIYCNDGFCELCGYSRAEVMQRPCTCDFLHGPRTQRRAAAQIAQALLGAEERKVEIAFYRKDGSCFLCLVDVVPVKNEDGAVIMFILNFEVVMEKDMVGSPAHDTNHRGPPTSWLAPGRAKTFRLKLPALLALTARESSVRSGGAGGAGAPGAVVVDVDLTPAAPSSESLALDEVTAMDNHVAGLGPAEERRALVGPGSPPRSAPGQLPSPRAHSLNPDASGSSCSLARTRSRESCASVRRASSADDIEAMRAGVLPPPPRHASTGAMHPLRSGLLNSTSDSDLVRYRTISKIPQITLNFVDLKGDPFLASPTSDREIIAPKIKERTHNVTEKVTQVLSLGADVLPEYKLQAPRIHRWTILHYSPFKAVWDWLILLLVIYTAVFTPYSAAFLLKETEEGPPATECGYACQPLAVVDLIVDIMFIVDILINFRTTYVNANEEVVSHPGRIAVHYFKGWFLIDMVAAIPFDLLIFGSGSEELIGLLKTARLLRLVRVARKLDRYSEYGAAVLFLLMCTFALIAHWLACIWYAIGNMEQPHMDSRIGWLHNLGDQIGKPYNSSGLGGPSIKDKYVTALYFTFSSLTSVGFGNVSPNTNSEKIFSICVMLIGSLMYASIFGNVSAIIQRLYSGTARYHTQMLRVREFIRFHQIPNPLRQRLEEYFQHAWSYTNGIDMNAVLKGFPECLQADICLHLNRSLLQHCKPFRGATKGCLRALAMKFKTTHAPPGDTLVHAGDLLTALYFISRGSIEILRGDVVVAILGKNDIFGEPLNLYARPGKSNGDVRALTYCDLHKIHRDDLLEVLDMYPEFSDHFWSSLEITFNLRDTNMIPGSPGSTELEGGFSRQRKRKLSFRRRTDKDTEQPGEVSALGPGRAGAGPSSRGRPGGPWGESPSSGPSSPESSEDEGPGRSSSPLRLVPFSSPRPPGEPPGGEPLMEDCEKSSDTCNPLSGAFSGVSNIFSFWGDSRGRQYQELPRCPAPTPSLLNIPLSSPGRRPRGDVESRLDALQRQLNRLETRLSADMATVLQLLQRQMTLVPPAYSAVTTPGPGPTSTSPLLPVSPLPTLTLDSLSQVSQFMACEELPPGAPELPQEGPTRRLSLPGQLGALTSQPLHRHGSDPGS
KCNK9 inh = KCNK9 potassium channel inhibitors, primary screen, HEK293 cells, thallium flux. FluxOR thallium flux fluorescence; stronger effect = lower value. 310,000 tested, 1.2% active. Potassium channel subfamily K member 9 (Homo sapiens), Q9NPC2. B-score at 10 µM. AID 488922, 2010;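 active = ratio B-score over 3 SD below the library mean, with starting fluorescence within 5 SD of its mean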;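 also: negative B-score means less thallium flux so channel inhibition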
KCNQ1 block = inhibitors of human KCNQ1 channel, primary screen, cell-based, thallium flux, high-throughput; Potassium voltage-gated channel subfamily KQT member 1 (Homo sapiens), P51787; CHO-K1 KCNQ1, FluxOR thallium flux fluorescence; stronger effect = higher value; B-score at 10 µM; 310,000 tested, 1.3% active;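 active = compounds whose thallium flux B-score, printed positive for inhibition, exceeds three library SD while starting fluorescence stays within three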;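 also: channel opened by potassium depolarization with thallium stimulus after 20 min compound exposure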
KCNK3 confirm = retest of human KCNK3 channel inhibitors, confirmation, CHO cells, FluxOR thallium flux, triplicate. shares compounds with KCNK3 inh. AID 651638, 2012. ratio percent of control, % at 10 µM. 2,400 tested, 99% active. FluxOR fluorescence; 0% buffer, 100% carvedilol maximal block;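 active = ratio percent of control, averaged over triplicates, above buffer control mean plus 5 SD, cut at about 64% in these data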;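 also: ratio is the fluorescence rise from min to max over baseline after thallium stimulus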
KCNK3 noninduced = thallium flux inhibition in non-induced cells, primary screen, counter-screen for KCNK3 inhibitor project, cell-based, non-induced KCNK3 line, FluxOR thallium, triplicate | non-induced KCNK3 parental cells; stronger effect = lower value | 2,400 tested, 40% active | shares compounds with KCNK3 inh | thallium flux ratio (lower = more inhibition) at 10 µM;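 active = thallium flux ratio, averaged over three wells, more than 5 SD below the buffer control mean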;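 also: host cells are CHO cells without KCNK3 induction; ratio is peak minus trough fluorescence over baseline then normalized to buffer controls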
* = called active by the depositor; i = inactive; · = no result given. Most compounds without a hit are left out; they make up all but 3.7% or so of the library.

SMILES	KCNK3 inh	Kir21 inh	KCNQ1 act	hERG rescue	KCNK9 inh	KCNQ1 block	KCNK3 confirm	KCNK3 noninduced
Cc1nc(SCC(=O)N2c3ccccc3NC(=O)CC2C)c2c(C)c(C)sc2n1 (stereo not drawn)	i	·	·	·	·	·	·	·
O=C(N/N=C/C1C(c2ccccc2)C1(Cl)Cl)c1cccc(Br)c1 (stereo not drawn)	-13*	1.6	i	-11	-7.4*	10*	115*	i
Cc1ccc(NC(=S)N(C)C(c2ccccc2)c2ccccc2)cc1C	-9.1*	1.4	i	-8	i	i	134*	0.12*
O=C(c1ccc(-c2ccccc2)cc1)C1CCCN(Cc2ccncc2)C1 (stereo not drawn)	-10*	0.02	i	-24	i	i	129*	i
CCCCc1nc(Cl)c(C#N)c2c1CSC(C)(C)C2	i	0.47	i	-11	i	i	·	·
O=C(NC(=S)N1CCCC1)c1ccccc1	i	0.05	i	-5	i	i	·	·
CCn1c2ccccc2c2cc(/C=N/NC(=O)c3ccncc3)ccc21	-11*	0.08	i	-15	i	i	116*	0.14*
Cc1ccc(C2Nc3ccc4ccccc4c3C3=C2C(=O)CC(C)(C)C3)o1 (stereo not drawn)	-9*	-0.75	i	-9	i	i	105*	i
CC(C)(C)Nc1nc(-c2ccc3c(c2)CCN3C(=O)C2CC2)cs1	i	0.17	i	-8	i	i	·	·
Cc1ccc(C2CC(c3cccs3)=NN2C(=O)CSc2nc(=O)n3cc(C)ccc3n2)cc1 (stereo not drawn)	i	-2.1	i	-11	i	i	·	·
CC1=C(C(=O)Nc2cccc(C(=O)NCc3ccccc3C)c2)SCCO1	-8.8*	-0.92	i	-11	-6.6*	i	100*	i
C=CCn1c(SCC(=O)N2CC(=O)Nc3ccccc32)nc2scc(-c3cccs3)c2c1=O	-13*	1.9	i	-15	-7.4*	i	110*	i
COc1ccc(NC(=O)CN(C)C(=O)C(C)N2C(=O)c3ccccc3C2=O)cc1 (stereo not drawn)	i	1.4	i	-6	i	i	·	·
O=C(CC(=O)c1ccccc1[N+](=O)[O-])c1ccccc1	·	-0.55	i	-3	i	i	·	·
COc1ccc(/C=C/C(=O)OCC(=O)NCCc2ccccc2)c(OC)c1	i	·	·	·	·	·	·	·
CCCNC(=O)c1ccc2snnc2c1	i	·	·	·	·	·	·	·
Cc1ccc(NC(=S)N(CCN2CCOCC2)Cc2cc3cc4c(cc3[nH]c2=O)OCCO4)cc1	-8.9*	0.34	i	-12	i	i	98*	i
CC1CCC(C(C)C)C(OCC(O)CNC(C)c2ccccc2)C1 (stereo not drawn)	i	-2	i	-17	i	i	·	·
O=C(Nc1ccc(NC(=O)c2cccs2)cc1)c1ccc(Br)o1	i	0.68	i	-6	i	i	·	·
CCN(CC)S(=O)(=O)c1ccc(N2CCOCC2)c(NC(=O)c2cccc3ccccc23)c1	i	0.86	i	-14	i	i	·	·
CCOc1ccc(NC(=O)CN(C)C(=O)CCCOc2ccc(Cl)c(C)c2)cc1OCC	-9.9*	0.44	i	-6	i	i	93*	i
Cc1ccc(C(C#N)c2ccc(C(=O)c3ccc(F)cc3)cc2)cc1 (stereo not drawn)	-8.8*	0.72	i	-14	i	13*	99*	0.12*
O=C(CSc1ccc(Cl)cc1Cl)N1CCC(c2nc3ccccc3s2)CC1	-15*	-1.3	i	-7	i	i	124*	i
Cc1ccc(S(=O)(=O)N(C)C)cc1NC(=O)C(C)N(C)CCOc1ccc(Cl)cc1 (stereo not drawn)	-9.4*	-0.01	i	-10	i	i	79*	i
CCOc1ccccc1NC(=O)c1cc(-c2cc(OC)c(OC)c(OC)c2)nc2ccccc12	-9.7*	0.8	i	-21	i	i	132*	0.093*
SMILES	KCNK3 inh	Kir21 inh	KCNQ1 act	hERG rescue	KCNK9 inh	KCNQ1 block	KCNK3 confirm	KCNK3 noninduced
CC(NC(=O)CCCc1nnc2n(C)c(=O)c3sccc3n12)c1ccccc1 (stereo not drawn)	i	0.43	i	-8	i	i	·	·
CCOc1ccc2nc(N(CCN(C)C)C(=O)c3cc4ccccc4cc3OC)sc2c1	i	2.4	i	-18	i	i	·	·
CCOC(=O)C(Oc1ccc2c(-c3ccccc3)cc(=O)oc2c1C)c1ccccc1 (stereo not drawn)	i	-0.38	i	-14	i	i	·	·
O=C(Nc1ccccc1)C1=C(O)CC(c2ccoc2)CC1=Nc1ccccc1 (stereo not drawn)	-8.8*	-0.06	i	-8	i	i	113*	0.16*
CN(C)C(CNC(=O)CCc1c[nH]c2ccccc12)c1ccccc1 (stereo not drawn)	i	1.3	i	-6	i	i	·	·
CCCCc1nc(NCCNC(=O)c2ccccc2)c(C#N)c2c1CSC(C)(C)C2	-10*	-0.06	i	-30	i	i	136*	0.11*
CCOc1ccc(S(=O)(=O)NN2Cc3ccccc3C2=N)cc1	i	0.29	i	-6	i	i	·	·
CCc1ccc(NC(=O)NC2CCCCCCC2)cc1	-9.4*	-0.14	i	-7	i	i	125*	0.12*
CC(C)CC1c2[nH]c3ccccc3c2CCN1CCCn1cccn1 (stereo not drawn)	i	-0.26	i	-10	i	i	·	·
Cc1cccc2cc(CN(Cc3ccco3)C(=O)c3ccncc3)c(=O)[nH]c12	-22*	2.2	i	-16	i	i	63*	i
Cc1cc(C)cc(OC(C)C(=O)Nc2ccccc2C(=O)NCc2cccnc2)c1 (stereo not drawn)	-9.7*	-0.71	i	-8	i	i	84*	0.16*
Clc1ccccc1/C=C/C=N/Nc1nc(N2CCOCC2)nc(N2CCOCC2)n1	-10*	-0.47	i	-19	i	i	94*	i
Cc1cc(/C=C(\C#N)C(=O)OCC(=O)NC(=O)NC(C)(C)C)c(C)n1CCC(C)C	-8.7*	-0.02	i	-3	i	i	125*	i

From PubChem
